# Results reported in article PMC8693751 (RSC Advances, 2021).
# pIC50: −log10 of the molar value. Entries after “also recorded” stand apart in the source; their conditions may differ. Read-outs that look alike come from different tables or passages of the source.
# Tests used:
# [1] = tested on: L. infantum promastigotes; experiment: Leishmanicidal activity against promastigote forms, L. infantum; type: cell-based, Leishmania infantum
# In short: (§1)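 Promastigotes (L. amazonensis WHOM/00LTB0016; L. infantum MHOM/MA/67/ITMAP-263) at 1 × 10⁶ cells/mL in Schneider's medium with 10% FBS were exposed to eight test compound levels (1.5–200 μg mL−1) for 72 h at 26 °C. Untreated cells were the negative control and miltefosine the standard.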
# [2] = tested on: T. cruzi amastigotes (Tulahuen strain); experiment: Amastigote assay; type: cell-based; settings: Trypanosoma cruzi, L929, read-out: Amastigote, IC50
# In short: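 Tulahuen T. cruzi expressing E. coli beta-galactosidase, grown in L-929 fibroblasts in RPMI 1640 without phenol red with 10% FBS and glutamine. Fibroblasts were seeded at 4.0 × 10³/well overnight (37 °C, 5% CO2), then given trypomastigotes at 4.0 × 10⁴/well for 2 h before the free parasites were removed. At 48 h, test compound in DMSO was added (0.625–20 μg mL−1, six levels, quadruplicate). After 7 days, 100 μM chlorophenol red β-D-galactopyranoside and 0.1% Nonidet P-40 were added overnight at 37 °C and A570 read as % growth inhibition. Benznidazole was the positive control; two independent experiments.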
# [3] = tested on: L. amazonensis promastigotes; experiment: Leishmanicidal activity against promastigote forms, L. amazonensis; type: cell-based, Leishmania amazonensis
# In short: as §1
# [4] = tested on: L. amazonensis promastigotes; settings: cited from earlier work
# [5] = tested on: L. infantum promastigotes; settings: cited from earlier work
# T. cruzi trypomastigotes = experiment: Cell death assessment through flow cytometry; type: cell-based, Trypanosoma cruzi; settings: for double-positive (double-stained) cells (upper right quadrant): 24 hours
# In short: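 […] trypomastigotes taken from infected L929 supernatant were seeded at 4 × 10⁵/well in RPMI-1640 with test compound (in DMSO) at three levels, 37 °C for 24 h. Benznidazole was the positive control and medium the negative control. Cells were washed in PBS, placed in binding buffer, and labelled with propidium iodide (50 μg mL−1 solution) plus Annexin-FITC for 15 min at room temperature in the dark. 20000 events were acquired, in triplicate, and analysed by ANOVA with Dunnett's test (p < 0.05).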
# LLC-MK2 cells = settings: read-out: LLC-MK2, CC50, cited from earlier work
# [6] = Leishmania infantum, 72 h, read-out: Promastigotes IC50L.Inf, 72 hours
# [7] = Leishmania amazonensis, 72 h, read-out: Promastigotes IC50L.Ama, 72 hours
# [8] = read-out: IC50L.inf, earlier carboxylic acids
smiles,measurement,setting,value
"CCOC(=O)c1csc(NN=Cc2cccc(Cl)c2)n1 [1a, Ethyl 2-(2-(3-chlorobenzylidene)hydrazinyl)thiazole-4-carboxylate]",pIC50,[1]; [6],3.78
same,pIC50,[2],4.77
same,pIC50,[3]; [7],3.72
"CCOC(=O)c1csc(NN=Cc2ccccc2Cl)n1 [1b, Ethyl 2-(2-(2-chlorobenzylidene)hydrazinyl)thiazole-4-carboxylate]",pIC50,[1]; [6],4.84
same,pIC50,[3]; [7],4.55
same,pIC50,"[4]; read-out: IC50L.ama, earlier carboxylic acids",4.46
same,pIC50,[5]; [8],4.23
"CCOC(=O)c1csc(NN=Cc2ccc(OC)cc2)n1 [1c, Ethyl 2-(2-(4-methoxybenzylidene)hydrazinyl)thiazole-4-carboxylate]",pIC50,[1]; [6],3.48
same,pIC50,[3]; [7],3.41
same,pIC50,[5]; [8],4.07
"CCOC(=O)c1csc(NN=Cc2cccc(OC)c2)n1 [1d, Ethyl 2-(2-(3-methoxybenzylidene)hydrazinyl)thiazole-4-carboxylate]",pIC50,[1]; [6],3.98
same,pIC50,[3]; [7],3.80
"CCOC(=O)c1csc(NN=Cc2cccc(Br)c2)n1 [1e, Ethyl 2-(2-(3-bromobenzylidene)hydrazinyl)thiazole-4-carboxylate]",pIC50,[1]; [6],3.77
same,pIC50,[3]; [7],3.61
"CCOC(=O)c1csc(NN=Cc2ccccc2Br)n1 [1f, Ethyl 2-(2-(2-bromobenzylidene)hydrazinyl)thiazole-4-carboxylate]",pIC50,[1]; [6],4.63
same,pIC50,[2],4.25
same,pIC50,[3]; [7],4.63
same,pIC50,"[3]; read-out: Promastigotes IC50L.Ama, 72 hours",4.61
same,cell death mechanism of T. cruzi,T. cruzi trypomastigotes; PI / Annexin-V staining,necrosis and apoptosis; also recorded: consistent with necrosis
same,double-positive (double-stained) cells (upper right quadrant),T. cruzi trypomastigotes; at 4 × IC50 (1f 3.32 μM; BZD 141.6 μM),17.58%
"CCOC(=O)c1csc(NN=C(C)c2ccccc2)n1 [1g, Ethyl 2-(2-(1-phenylethylidene)hydrazinyl)thiazole-4-carboxylate]",pIC50,[1]; [6],4.43
same,pIC50,[2],4.39
same,pIC50,[3]; [7],4.37
"CCOC(=O)c1csc(NN=Cc2ccco2)n1 [1h, Ethyl 2-(2-(furan-2-ylmethylene)hydrazinyl)thiazole-4-carboxylate]",pIC50,[1]; [6],3.43
same,pIC50,[2],4.12
same,pIC50,[3]; [7],3.35
"CCOC(=O)CC1SC(=NN=Cc2ccccc2)NC1=O (centres unmarked) [2a, Ethyl 2-((2-benzylidene)hydrazono)-4-oxothiazolidine-5-acetate]",pIC50,[1]; [6],3.44
same,pIC50,[3]; [7],3.44
"COC(=O)CC1SC(=NN=Cc2ccc(Cl)cc2)NC1=O (centres unmarked) [2b, Methyl 2-(2-(4-chlorobenzylidene)hydrazono)-4-oxothiazolidine-5-acetate]",pIC50,[1]; [6],4.48
same,pIC50,[3]; [7],4.04
"CCOC(=O)CC1SC(=NN=Cc2ccccc2Cl)NC1=O (centres unmarked) [2c, Ethyl 2-(2-(2-chlorobenzylidene)hydrazono)-4-oxothiazolidine-5-acetate]",pIC50,[1]; [6],3.89
same,pIC50,[3]; [7],3.94
"CCOC(=O)CC1SC(=NN=Cc2ccc(Br)cc2)NC1=O (centres unmarked) [2d, Ethyl 2-(2-(4-bromobenzylidene)hydrazono)-4-oxothiazolidine-5-acetate]",pIC50,[1]; [6],4.84
same,pIC50,[3]; [7],4.83
"CCOC(=O)CC1SC(=NN=Cc2cccc(Br)c2)NC1=O (centres unmarked) [2e, Ethyl 2-(2-(3-bromobenzylidene)hydrazono)-4-oxothiazolidine-5-acetate]",pIC50,[1]; [6],3.94
same,pIC50,[3]; [7],3.92
"CCOC(=O)CC1SC(=NN=Cc2ccc([N+](=O)[O-])cc2)NC1=O (centres unmarked) [2f, Ethyl 2-(2-(4-nitrobenzylidene)hydrazono)-4-oxothiazolidine-5-acetate]",pIC50,[1]; [6],3.49
same,pIC50,[3]; [7],4.24
"CCOC(=O)CC1SC(=NN=Cc2cccc([N+](=O)[O-])c2)NC1=O (centres unmarked) [2g, Ethyl 2-(2-(3-nitrobenzylidene)hydrazono)-4-oxothiazolidine-5-acetate]",pIC50,[1]; [6],3.48
same,pIC50,[3]; [7],3.51
"CCOC(=O)CC1SC(=NN=Cc2ccccc2[N+](=O)[O-])NC1=O (centres unmarked) [2h, Ethyl 2-(2-(2-nitrobenzylidene)hydrazono)-4-oxothiazolidine-5-acetate]",pIC50,[1]; [6],3.53
same,pIC50,[3]; [7],4.77
"CCOC(=O)CC1SC(=NN=Cc2ccc(OC)cc2)NC1=O (centres unmarked) [2i, Ethyl 2-(2-(4-methoxybenzylidene)hydrazono)-4-oxothiazolidine-5-acetate]",pIC50,[1]; [6],3.83
same,pIC50,[3]; [7],3.77
"CCOC(=O)CC1SC(=NN=Cc2ccccc2OC)NC1=O (centres unmarked) [2j, Ethyl 2-(2-(2-methoxybenzylidene)hydrazono)-4-oxothiazolidine-5-acetate]",pIC50,[1]; [6],3.63
same,pIC50,[3]; [7],3.73
"CCOC(=O)CC1SC(=NN=Cc2cccc(O)c2)NC1=O (centres unmarked) [2k, Ethyl 2-(2-(3-hydroxybenzylidene)hydrazono)-4-oxothiazolidine-5-acetate]",pIC50,[1]; [6],3.43
same,pIC50,[3]; [7],3.44
"CCOC(=O)CC1SC(=NN=Cc2ccccc2O)NC1=O (centres unmarked) [2l, Ethyl 2-(2-(2-hydroxybenzylidene)hydrazono)-4-oxothiazolidine-5-acetate]",pIC50,[1]; [6],4.17
same,pIC50,[3]; [7],4.07
"CCOC(=O)CC1SC(=NN=Cc2ccc(C)cc2)NC1=O (centres unmarked) [2m, Ethyl 2-(2-(4-methylbenzylidene)hydrazono)-4-oxothiazolidine-5-acetate]",pIC50,[1]; [6],4.73
same,pIC50,"[1]; read-out: Promastigotes IC50L.Inf, 72 hours",4.73
same,pIC50,[3]; [7],4.87
"CCOC(=O)CC1SC(=NN=Cc2ccccc2C)NC1=O (centres unmarked) [2n, Ethyl 2-(2-(2-methylbenzylidene)hydrazono)-4-oxothiazolidine-5-acetate]",pIC50,[1]; [6],3.78
same,pIC50,[3]; [7],3.57
"CCOC(=O)CC1SC(=NN=C2CCCc3ccccc32)NC1=O (centres unmarked) [2o, Ethyl 2-((2-(3,4-dihydronaphthalen-1(2H)-ylidene))hydrazono)-4-oxo-thiazolidin-5-acetate]",pIC50,[1]; [6],3.75
same,pIC50,[3]; [7],3.75
"CCOC(=O)CC1SC(=NN=Cc2ccc(O)c(OC)c2)NC1=O (centres unmarked) [2p, Ethyl 2-(2-(4-hydroxy-3-methoxybenzylidene)hydrazono)-4-oxothiazolidine-5-acetate]",pIC50,[1]; [6],3.49
same,pIC50,[3]; [7],3.63
"O=C(Cn1ccnc1[N+](=O)[O-])NCc1ccccc1 [BZD, Benznidazole, reference compound]",pIC50,[2],5.25
same,double-positive (double-stained) cells (upper right quadrant),T. cruzi trypomastigotes; at 2 × IC50 (1f 1.66 μM; BZD 70.8 μM),19.56%
same,CC50,LLC-MK2 cells; standard drug BZD,615 µM
"CCCCCCCCCCCCCCCCOP(=O)([O-])OCC[N+](C)(C)C [Miltefosine, reference compound]",CC50,LLC-MK2 cells; standard drug Miltefosine,12.3 µM
same,pIC50,"[4]; read-out: Promastigotes IC50L.Ama, standard drug Miltefosine",4.44
same,pIC50,"[5]; read-out: Promastigotes IC50L.Inf, standard drug Miltefosine",4.27
